The values below come from the RNAGym collection of RNA variant scans (doi:10.1126/science.aae0568).

B1: tRNA (parent)
chain: GUUCCGUUGGCGUAAUGGUAACGCGUCUCCCUCCUAAGGAGAAGACUGCGGGUUCGAGUCCCGUACGGAACG

This sample holds only a part of the variants without activity. Some results are limits rather than exact numbers.

In the data set the parent is B1. In words: yeast fitness relative to wild type (ratio to wild type); higher = fitter; tRNA-Arg(CCU), competitive growth, 37 C, YPD. The method in brief: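 Changes in genotype frequencies gave Darwinian fitness relative to wild type. Frequencies were read by 100-nucleotide paired-end sequencing of gene amplicons before and after pooled Saccharomyces cerevisiae strains, carrying tRNA-Arg(CCU) gene variants at the native locus, were competed in YPD at 37°C for 24 hours in six replicates. A genotype was kept only with ≥ 100 starting reads, and estimates < 0.5 were set to 0.5.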
With C11G U16G G38C, the yeast fitness turned out to be 0.577.

In the case of C11G G12C A43U G44A, the yeast fitness was 0.612. C11G G12C U16G A21G C33G: the yeast fitness is at most 0.5. With C11G C22U U53C, the yeast fitness was at most 0.5. For C11G G23C U35G G39C G50C C66A, the yeast fitness is at most 0.5. In the case of C11G U59A C61A, the yeast fitness is at most 0.5. As to C11G C31G C55A, the yeast fitness was determined as 0.618. The same measure for C11G C24U G48A G67U A69C: at most 0.5; for C11G C27U G56A A57G: at most 0.5.

Regarding C11G G17A C62G, the yeast fitness is at most 0.5. As for C11G G18C A20U C33G C34G G50C, the yeast fitness is 0.632.

For the variant C11G C24G C55U A65U, the yeast fitness is at most 0.5. As for C11G C46A A65G, the yeast fitness is at most 0.5. Regarding C11G C29A U35G A43G A70C, the yeast fitness was at most 0.5. For C11G G67U A69C, the yeast fitness was determined as 0.528. Take C11G C34G A37U: the yeast fitness is at most 0.5.

Take C11G U16A C22U U28A C31A A42C A45U G51A U64A: the yeast fitness was at most 0.5.

As for C11G U13C A14G G17A G48C C62U C66G A70G, the yeast fitness is at most 0.5. On to C11G C24G C29U C62G C66A, for which the yeast fitness was at most 0.5. For C11G C24U C34G, the yeast fitness was at most 0.5. Turning to C11G U32C G48A C60G, the yeast fitness is at most 0.5. As to C11G C29G A40G G41A C49A C62G, the yeast fitness was 0.751.

C11G C27U A37U G44A C62A: the yeast fitness amounted to 0.511. For C11U A14C C29G C30G A36U A40U, the yeast fitness came to 0.591. On to C11G C30U C34U, for which the yeast fitness was at most 0.5.

As for C11G U13G C30U A37G A40U A57U, the yeast fitness is at most 0.5. As for C11G C22U C24G C30G, the figure is at most 0.5; as for C11G C46U G51A, 0.649.

For C11G G12A C22A A36C C61G A69C, the yeast fitness was at most 0.5. As for C11G U32G A45G C49U A70U, the figure is at most 0.5; as for C11G U16A, 0.666; as for C11G G17A C22U C27U A57C, at most 0.5. As for C11G U19C G58C, the figure is at most 0.5. The same measure for C11G C31U A42U A70U: at most 0.5; for C11G C24U G25A A42G: at most 0.5; for C11G C31U U35A A37G A40C U47C U64G: at most 0.5.

Consider C11G C30U U54A, for which the yeast fitness is at most 0.5. On to C11G C34A C60A, for which the yeast fitness is at most 0.5. As for C11G C29G U35C U47A G68C, the figure is at most 0.5; as for C11G C24U A42G A65G, at most 0.5. For the variant C11G U47A G67A, the yeast fitness came to 0.548. As for C11G G58C, the figure is 0.589. As to C11G C49U A70G, the yeast fitness was 0.573. C11G C29U U59A A69U: the yeast fitness was at most 0.5. For the variant C11G G12A A45C C46G G52A, the yeast fitness is at most 0.5. As for C11G U32G A57C C62U C66U, the yeast fitness came out at 0.556. Regarding C11G G12C A20C C24G A37G C60G C61U, the yeast fitness was at most 0.5. As to C11G G48A G63A A65C, the yeast fitness is at most 0.5. For the variant C11G C31A G38C C55U G58A, the yeast fitness came out at 0.577. In the case of C11G C34G U59C, the yeast fitness was at most 0.5. In the case of C11G G17A A20U C33G G38C, the yeast fitness is at most 0.5.

For the variant C11G C62U, the yeast fitness was found to be 0.579. For C11G U16C C22U C55U G68U, the yeast fitness is at most 0.5. As for C11G G12C C49U C60G, the yeast fitness is at most 0.5. The same measure for C11G U19A A21G C27U G39C C60A: at most 0.5. On to C11G U26A C31A G44C C62A, for which the yeast fitness was at most 0.5. C11G C27A C66A: the yeast fitness was at most 0.5. For the variant C11G G48A A65U, the yeast fitness is 0.525. In the case of C11G U28A G39A G48A G67C, the yeast fitness is at most 0.5.

Take C11G U28A G39A G48A C61G C66G: the yeast fitness was 0.561. Consider C11G U26A U35A, for which the yeast fitness was at most 0.5. On to C11U A14C C29U C30G A40G C49A, for which the yeast fitness was at most 0.5. Consider C11G C33U U59C, for which the yeast fitness stood at 0.66. For C11G C27U A43C, the yeast fitness worked out at 0.502. With C11G G38A C66U, the yeast fitness is at most 0.5. Turning to C11G C33A G50C, the yeast fitness is at most 0.5.

Turning to C11G U13G G63A, the yeast fitness is at most 0.5.

For C11G C46G G50C, the yeast fitness was 0.694. With C11G C24U C30U U54A, the yeast fitness is at most 0.5. For C11G C24A U28G G63A, the yeast fitness is 0.586. Regarding C11G G17C C29U G51A, the yeast fitness is 0.625.

Consider C11G U53C, for which the yeast fitness stood at 0.584.

As to C11G C34U G44C G50C C66U, the yeast fitness is at most 0.5. Regarding C11G U16A A42G A57U, the yeast fitness is at most 0.5. As for C11G C27U C33G A65C, the figure is at most 0.5. Turning to C11G C27G C55A, the yeast fitness was at most 0.5.

With C11G U28A C31G G38A C49A A69G, the yeast fitness was determined as 0.559. As for C11G G63C G67C, the figure is at most 0.5. Regarding C11G C24G G44C, the yeast fitness is at most 0.5. The same measure for C11G C24A U28G: at most 0.5; for C11G G44C A57C C60U: 0.518; for C11G C34A G44A C46U G68A: at most 0.5.

Regarding C11G G56C G67U, the yeast fitness was at most 0.5.
